ChEMBL document CHEMBL1926564, “Design, synthesis and biological activity of original pyrazolo-pyrido-diazepine, -pyrazine and -oxazine dione derivatives as novel dual Nox4/Nox1 inhibitors” (Bioorg Med Chem, 2011)

Species on record: Homo sapiens
Assay: Selectivity ratio of Ki for human NOX2 to Ki for human NOX4
Method in brief: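 Ratio of Ki values from the Amplex Red membrane ROS assay (PMN membranes for Nox2, Nox4-overexpressing membranes), NADPH-triggered, 1 nM–100 µM, 20 min at 37 °C; Ki via Cheng-Prusoff.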

Ratio Ki: 18.6
Structure (SMILES): Cl.O=c1c2c3n(c(=O)cc2[nH]n1-c1ccccc1Cl)CCCN(Cc1ccccc1)C3
